Activity calls are given as the source filed them. No cut-off for these calls is given here.
How the values were obtained:
[1] = target: T1, 5-hydroxytryptamine receptor 1A (Rattus norvegicus, UniProt P19327); experiment: Displacement of [3H]8-OH-DPAT from rat cerebral cortex 5-HT1A receptor after 30 mins by liquid scintillation counting; assay type: tissue-based
T1 sequence (P19327 whole entry): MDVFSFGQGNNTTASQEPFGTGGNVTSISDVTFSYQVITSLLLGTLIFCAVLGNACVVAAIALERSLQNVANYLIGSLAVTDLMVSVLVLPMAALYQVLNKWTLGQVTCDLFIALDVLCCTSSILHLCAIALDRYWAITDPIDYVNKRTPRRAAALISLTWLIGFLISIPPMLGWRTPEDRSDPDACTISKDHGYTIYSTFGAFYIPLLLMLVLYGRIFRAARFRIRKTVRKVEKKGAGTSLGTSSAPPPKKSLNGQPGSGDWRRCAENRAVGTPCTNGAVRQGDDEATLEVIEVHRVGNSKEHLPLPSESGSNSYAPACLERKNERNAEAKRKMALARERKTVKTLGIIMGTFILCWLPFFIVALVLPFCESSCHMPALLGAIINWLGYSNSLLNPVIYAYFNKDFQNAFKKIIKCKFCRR
Method in brief: (§1)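 Competition binding on rat cerebral cortex homogenates. 5-HT1A was labelled with [3H]-8-hydroxy-2-(di-n-propylamino)tetralin and 5-HT2A with [3H]ketanserine. The method followed a previously reported procedure. Ki values are reported as mean ± SEM.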

[2] = target: 5-hydroxytryptamine receptor 2A (Rattus norvegicus, UniProt P14842); experiment: Displacement of [3H]-ketanserin from rat cerebral cortex 5-HT2A receptor after 30 mins by liquid scintillation counting; assay type: tissue-based; method in brief: as §1
Mus musculus [3] = experiment: Antidepressant activity in Kunming mouse assessed as decrease in immobility time at 40 mg/kg, po by forced swimming test; assay type: functional, organism-based; parameters: dose 40 mg/kg
Mus musculus [4] = experiment: Antidepressant activity in Kunming mouse assessed as decrease in immobility time at 40 mg/kg, po by tail suspension test; assay type: functional, organism-based; parameters: dose 40 mg/kg
Mus musculus [5] = experiment: Toxicity in Kunming mouse assessed as locomotor activity at 10 mg/kg, po measured for 10 mins (reference value: 1165 +/- 263 cm); assay type: organism-based; parameters: dose 10 mg/kg, route oral; settings: in vivo
Method in brief: (§2)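 Mice were given test compound orally, with a vehicle-treated group as control. Locomotor activity was recorded for 10 min and reported as distance travelled (cm). Values are mean ± SEM, n = 10 per group. The test was used to rule out false positives in the swim and tail-suspension tests.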

Mus musculus [6] = experiment: Antidepressant activity in po dosed Kunming mouse assessed as decrease in immobility time by forced swimming test; assay type: functional
Mus musculus [7] = experiment: Toxicity in Kunming mouse assessed as locomotor activity at 40 mg/kg, po measured for 10 mins (reference value: 1165 +/- 263 cm); assay type: organism-based; parameters: dose 40 mg/kg, route oral; settings: in vivo; method in brief: as §2
Mus musculus [8] = experiment: Toxicity in Kunming mouse assessed as locomotor activity at 100 mg/kg, po measured for 10 mins (reference value: 1165 +/- 263 cm); assay type: organism-based; parameters: dose 100 mg/kg, route oral; settings: in vivo; method in brief: as §2

Sequence of 5-hydroxytryptamine receptor 2A (P14842 whole entry): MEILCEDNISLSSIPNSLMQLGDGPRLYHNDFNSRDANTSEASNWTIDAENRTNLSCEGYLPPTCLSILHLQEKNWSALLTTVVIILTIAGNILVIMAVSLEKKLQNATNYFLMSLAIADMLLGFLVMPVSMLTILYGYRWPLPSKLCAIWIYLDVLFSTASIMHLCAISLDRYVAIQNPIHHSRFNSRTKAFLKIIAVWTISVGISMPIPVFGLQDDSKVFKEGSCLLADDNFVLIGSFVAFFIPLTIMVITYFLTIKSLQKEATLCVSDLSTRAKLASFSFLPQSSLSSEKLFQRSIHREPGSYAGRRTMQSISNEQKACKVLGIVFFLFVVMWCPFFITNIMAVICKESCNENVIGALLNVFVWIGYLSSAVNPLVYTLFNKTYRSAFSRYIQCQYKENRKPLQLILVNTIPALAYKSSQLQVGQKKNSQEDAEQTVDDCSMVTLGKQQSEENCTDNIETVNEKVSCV

Structure (SMILES) | Ki [1] | Ki [2] | Decrease in immobility time (Mus musculus [3]) | antidepressant activity (active/inactive) (Mus musculus [4]) | Activity (Mus musculus [5]) | ED50 (Mus musculus [6]) | Activity (Mus musculus [7]) | Activity (Mus musculus [8])
c1ccc(C2Oc3ccccc3OC2COCCCN2CCC(c3nc4ccccc4s3)CC2)cc1 (stereo not given) | 134 nM | 19 nM | Active | Active | – | – | – | –
CC1Oc2ccccc2OC1COCCCN1CCC(c2nc3ccccc3s2)CC1 (stereo not given) | 103 nM | 131 nM | – | – | – | – | – | –
O=C(NCCN1CCC(c2nc3ccccc3s2)CC1)C1COc2ccccc2O1 (stereo not given) | 94 nM | 113 nM | – | – | – | – | – | –
CN(C)CCCN1c2ccccc2CCc2ccccc21 [IMIPRAMINE] | – | – | – | – | 1248 cm | – | – | –
c1ccc(C2Oc3ccccc3OC2COCCCCCN2CCC(c3nc4ccccc4s3)CC2)cc1 (stereo not given) | 131 nM | 148 nM | – | – | – | – | – | –
c1ccc2c(c1)OCC(COCCCN1CCC(c3nc4ccccc4o3)CC1)O2 (stereo not given) | 120 nM | 30 nM | – | – | – | – | – | –
CC1Oc2ccccc2OC1COCCCN1CCC(c2nc3ccccc3o2)CC1 (stereo not given) | 152 nM | 8.2 nM | – | – | – | – | – | –
c1ccc(C2Oc3ccccc3OC2COCCCCCN2CCC(c3nc4ccccc4o3)CC2)cc1 (stereo not given) | 106 nM | 0.74 nM | – | – | – | – | – | –

Continued, in another order:

Ki [1] | Ki [2] | Structure (SMILES) | Decrease in immobility time (Mus musculus [3]) | antidepressant activity (active/inactive) (Mus musculus [4]) | Activity (Mus musculus [5]) | ED50 (Mus musculus [6]) | Activity (Mus musculus [7]) | Activity (Mus musculus [8])
84 nM | 88 nM | O=C(NCCCN1CCC(c2nc3ccccc3o2)CC1)C1COc2ccccc2O1 (stereo not given) | Active | Active | – | – | – | –
31 nM | 24 nM | c1ccc(C2Oc3ccccc3OC2COCCCCN2CCC(c3nc4ccccc4s3)CC2)cc1 (stereo not given) | Active | Active | – | – | – | –
76 nM | 87 nM | O=C(NCCN1CCC(c2nc3ccccc3o2)CC1)C1COc2ccccc2O1 (stereo not given) | – | – | – | – | – | –
17 nM | 0.71 nM | c1ccc(C2Oc3ccccc3OC2COCCCCN2CCC(c3nc4ccccc4o3)CC2)cc1 (stereo not given) | Active | Active | 1180 cm | 39 mg/kg | 1114 cm | 1150 cm
92 nM | 28 nM | c1ccc2c(c1)OCC(COCCCN1CCC(c3nc4ccccc4s3)CC1)O2 (stereo not given) | – | – | – | – | – | –
85 nM | 90 nM | O=C(NCCCN1CCC(c2nc3ccccc3s2)CC1)C1COc2ccccc2O1 (stereo not given) | Active | Active | – | – | – | –
51 nM | 4.1 nM | c1ccc(C2Oc3ccccc3OC2COCCCN2CCC(c3nc4ccccc4o3)CC2)cc1 (stereo not given) | Active | Active | – | – | – | –
